Assays:
[1] = Cytotoxicity against human HepG2 cells after 72 hrs by MTT assay; type: cell-based
Summary of the method: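 HepG2 cells seeded at 5×10^3/well in RPMI with 10% FBS, L-glutamine, penicillin/streptomycin, 37 °C under 6% CO₂/14% O₂/80% N₂. Compounds added after 24 h, 72 h exposure, duplicate wells. MTT (5 mg/mL stock) for 2 h, formazan dissolved in DMSO, A570 with 630 nm reference. Viability relative to untreated cells. CC50 from non-linear regression, mean of three independent experiments.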

[2] = system: Plasmodium falciparum; experiment: Antiplasmodial activity against multidrug-resistant Plasmodium falciparum K1 ring stage after 72 hrs by […] Green fluorescence-based assay; type: functional, organism-based; details: K1, 72 h
[3] = Selectivity index, ratio of CC50 for human HepG2 cells to IC50 for multidrug-resistant Plasmodium falciparum K1 ring stage; type: functional
Summary of the method: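 SI = CC50 (HepG2)/IC50 (K1). HepG2 MTT: 5×10^3 cells/well, 24 h preculture, compound 72 h, 37 °C; MTT 2 h, formazan in DMSO, A570 (ref 630 nm); duplicates, CC50 by non-linear regression, mean of three experiments. K1 IC50 by 72 h SYBR Green assay on sorbitol-synchronized rings.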

SMILES | CC50 at 72 h [1] [µM] | IC50 [2] [µM] | Ratio CC50/IC50 [3]
Cc1ccc(S(=O)(=O)c2cc3ccccc3c3sc(C)nc23)cc1 | 2.2 | – | –
Cc1ccc(S(=O)(=O)c2cc3ccc(C)cc3c3sc(C)nc23)cc1 | > 250 | > 25 | –
Cc1ccc(S(=O)(=O)c2cc3cc(F)ccc3c3sc(C)nc23)cc1 | 3.1 | – | –
COc1cc2cc(S(=O)(=O)c3ccc(C)cc3)c3nc(C)sc3c2cc1OC | > 125 | > 25 | –
Cc1ccc(S(=O)(=O)c2c(N)c3ccccc3c3sc(C)nc23)cc1 | 0.2 | – | –
Cc1ccc(S(=O)(=O)c2c(N)c3cc(F)ccc3c3sc(C)nc23)cc1 | 0.2 | – | –
Cc1nc2c(S(=O)(=O)c3ccccc3)cc3ccccc3c2s1 | 11.3 | > 25 | <0.5
Cc1ccc2cc(S(=O)(=O)c3ccccc3)c3nc(C)sc3c2c1 | > 125 | 4.8 | >26
Cc1nc2c(S(=O)(=O)c3ccccc3)cc3cc(F)ccc3c2s1 | 26 | > 25 | <1
COc1cc2cc(S(=O)(=O)c3ccccc3)c3nc(C)sc3c2cc1OC | > 125 | 2.7 | >45
Cc1nc2c(S(=O)(=O)c3ccccc3)c(N)c3ccccc3c2s1 | > 500 | > 25 | –
Cc1nc2c(S(=O)(=O)c3ccccc3)c(N)c3cc(F)ccc3c2s1 | > 500 | > 25 | –
Cc1nc2c(S(=O)(=O)c3ccc(Cl)cc3)cc3ccccc3c2s1 | 6 | – | –
Cc1nc2c(S(=O)(=O)c3ccc(Cl)cc3)cc3cc(F)ccc3c2s1 | 3.4 | – | –
COc1cc2cc(S(=O)(=O)c3ccc(Cl)cc3)c3nc(C)sc3c2cc1OC | > 31.2 | > 25 | –
Cc1nc2c(S(=O)(=O)c3ccc(Cl)cc3)c(N)c3ccccc3c2s1 | 1 | – | –
Cc1nc2c(S(=O)(=O)c3ccc(Cl)cc3)c(N)c3cc(F)ccc3c2s1 | 0.5 | – | –
C[C@H]1c2cccc(O)c2C(=O)C2=C(O)[C@]3(O)C(=O)C(C(N)=O)=C(O)[C@@H](N(C)C)[C@@H]3[C@@H](O)[C@@H]21.O [DOXYCYCLINE] | – | – | 4

Reference: ChEMBL document CHEMBL2062526, “Tandem synthesis and in vitro antiplasmodial evaluation of new naphtho[2,1-d]thiazole derivatives” (Eur J Med Chem, 2012)
